Experimental data taken from ChEMBL document CHEMBL3286367, “Synthesis of new class of spirocarbocycle derivatives by multicomponent domino reaction and their evaluation for antimicrobial, anticancer activity and molecular docking studies” (2014).
In brackets after ≈: the same amount, converted by molar mass. Activity calls are given as the source filed them. The rule behind the calls is not given here.

Experiments:
[1] = test system: Staphylococcus epidermidis; experiment: Antimicrobial activity against Staphylococcus epidermidis MTCC 3615 assessed as zone of inhibition at 1 mg/disc after 24 hrs incubation by disc diffusion assay; format: functional
Outline: (§1)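 Inocula grown in Mueller Hinton broth for 24 h at 37 °C and swabbed onto Mueller Hinton agar. Discs carried 1 mg compound each and stood 30 min at room temperature before 24 h incubation at 37 °C. Solvent as negative control. Inhibition zones recorded in mm; experiment done twice.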

Staphylococcus aureus [2] = experiment: Antimicrobial activity against Staphylococcus aureus MTCC 96 assessed as zone of inhibition at 1 mg/disc after 24 hrs incubation by disc diffusion assay; format: functional; outline: as §1
Staphylococcus aureus [3] = experiment: Antimicrobial activity against methicillin-resistant Staphylococcus aureus assessed as zone of inhibition at 1 mg/disc after 24 hrs incubation by disc diffusion assay; format: functional
Outline: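 Inoculum grown in Mueller Hinton broth 24 h at 37°C, swabbed onto Mueller Hinton agar and dried 10 min. Discs loaded at 1 mg/disc, then 30 min at room temperature for diffusion. Plates incubated 24 h at 37°C. Solvent negative control; streptomycin positive control. Zone of inhibition read in mm; experiment done twice.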

Micrococcus luteus [4] = experiment: Antimicrobial activity against Micrococcus luteus MTCC 106 assessed as zone of inhibition at 1 mg/disc after 24 hrs incubation by disc diffusion assay; format: functional; outline: as §1
Klebsiella aerogenes [5] = experiment: Antimicrobial activity against Enterobacter aerogenes MTCC 111 assessed as zone of inhibition at 1 mg/disc after 24 hrs incubation by disc diffusion assay; format: functional; outline: as §1
Salmonella typhimurium [6] = experiment: Antimicrobial activity against Salmonella typhimurium MTCC 1251 assessed as zone of inhibition at 1 mg/disc after 24 hrs incubation by disc diffusion assay; format: functional, Salmonella enterica subsp. enterica serovar Typhimurium; conditions: for inhibition: Salmonella enterica subsp. enterica serovar Typhimurium; outline: as §1
Klebsiella pneumoniae [7] = experiment: Antimicrobial activity against Klebsiella pneumonia MTCC 109 assessed as zone of inhibition at 1 mg/disc after 24 hrs incubation by disc diffusion assay; format: functional; outline: as §1
Proteus vulgaris [8] = experiment: Antimicrobial activity against Proteus vulgaris MTCC 1771 assessed as zone of inhibition at 1 mg/disc after 24 hrs incubation by disc diffusion assay; format: functional; outline: as §1
Shigella flexneri [9] = experiment: Antimicrobial activity against Shigella flexneri MTCC 1457 assessed as zone of inhibition at 1 mg/disc after 24 hrs incubation by disc diffusion assay; format: functional; outline: as §1
Candida albicans = experiment: Antifungal activity against Candida albicans MTCC 227 assessed as zone of inhibition at 1 mg/disc after 48 hrs incubation by disc diffusion assay; format: functional
Outline: (§2)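 Disc diffusion on Mueller Hinton agar with swabbed cultures, 1 mg compound per disc. Discs stood 30 min at room temperature for diffusion, then plates incubated 48 h at 28 °C. Solvent as negative control. Yeast pre-grown in Sabouraud dextrose broth at 28 °C for 48-72 h; filamentous fungal spores came from SDA slants grown 10 days at 28 °C. Zone diameters in mm; run twice.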

Malassezia pachydermatis = experiment: Antifungal activity against Malassezia pachydermatis assessed as zone of inhibition at 1 mg/disc after 48 hrs incubation by disc diffusion assay; format: functional; outline: as §2
Staphylococcus aureus [10] = experiment: Antimicrobial activity against Staphylococcus aureus MTCC 96 assessed as absence of visible growth after 48 to 72 hrs; format: functional
Staphylococcus aureus [11] = experiment: Antimicrobial activity against methicillin-resistant Staphylococcus aureus assessed as absence of visible growth after 48 to 72 hrs; format: functional
Outline: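 Broth two-fold serial dilution in 96-well plates, 1000 to 7.81 µg/mL, compound dissolved in DMSO (2%). Inoculum grown in Mueller Hinton broth 24 h at 37°C. Streptomycin positive control. 5 µl of tested broth plated on MHA; MIC is the lowest concentration inhibiting visible growth on agar.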

Micrococcus luteus [12] = experiment: Antimicrobial activity against Micrococcus luteus MTCC 106 assessed as absence of visible growth after 48 to 72 hrs; format: functional
Klebsiella aerogenes [13] = experiment: Antimicrobial activity against Enterobacter aerogenes MTCC 111 assessed as absence of visible growth after 48 to 72 hrs; format: functional
Salmonella typhimurium [14] = experiment: Antimicrobial activity against Salmonella typhimurium MTCC 1251 assessed as absence of visible growth after 48 to 72 hrs; format: functional, Salmonella enterica subsp. enterica serovar Typhimurium; conditions: Salmonella enterica
Proteus vulgaris [15] = experiment: Antimicrobial activity against Proteus vulgaris MTCC 1771 assessed as absence of visible growth after 48 to 72 hrs; format: functional
Shigella flexneri [16] = experiment: Antimicrobial activity against Shigella flexneri MTCC 1457 assessed as absence of visible growth after 24 hrs
Klebsiella pneumoniae [17] = experiment: Antimicrobial activity against Klebsiella pneumonia MTCC 109 assessed as absence of visible growth after 24 hrs
[18] = test system: Staphylococcus epidermidis; experiment: Antimicrobial activity against Staphylococcus epidermidis MTCC 3615 assessed as absence of visible growth after 24 hrs

| Structure (SMILES) | inhibition zone (IZ) [1] [mm] | inhibition zone (IZ) (Staphylococcus aureus [2]) [mm] | inhibition zone (IZ) (Staphylococcus aureus [3]) [mm] | inhibition zone (IZ) (Micrococcus luteus [4]) [mm] | inhibition zone (IZ) (Klebsiella aerogenes [5]) [mm] | inhibition zone (IZ) (Salmonella typhimurium [6]) [mm] | inhibition zone (IZ) (Klebsiella pneumoniae [7]) [mm] | inhibition zone (IZ) (Proteus vulgaris [8]) [mm] | inhibition zone (IZ) (Shigella flexneri [9]) [mm] | inhibition zone (IZ) (Candida albicans) [mm] | inhibition (Malassezia pachydermatis) | MIC (Staphylococcus aureus [10]) [µg/mL] | MIC (Staphylococcus aureus [11]) [µg/mL] | MIC (Micrococcus luteus [12]) [µg/mL] | MIC (Klebsiella aerogenes [13]) [µg/mL] | MIC (Salmonella typhimurium [14]) [µg/mL] | inhibition zone (IZ) (Malassezia pachydermatis) [mm] | inhibition (Proteus vulgaris [8]) | inhibition (Shigella flexneri [9]) | inhibition (Candida albicans) | other results |
| --- | --- | --- | --- | --- | --- | --- | --- | --- | --- | --- | --- | --- | --- | --- | --- | --- | --- | --- | --- | --- | --- |
| N#CC1=C(N)C2(C(=O)c3ccccc3C2=O)[C@@H](c2ccccc2F)[C@@H]2CCCC=C12 (relative stereo) | 14 | 14 | 13 | 15 | 12 | 10 | 16 | 12 | 14 | 10 | inactive | 250 (≈ 627 µM) | 250 (≈ 627 µM) | 250 (≈ 627 µM) | 250 (≈ 627 µM) | 500 (≈ 1250 µM) |  |  |  |  | MIC (Proteus vulgaris [15]): 250 µg/mL (≈ 627 µM); MIC (Shigella flexneri [16]): 250 µg/mL (≈ 627 µM); MIC (Klebsiella pneumoniae [17]): 125 µg/mL (≈ 314 µM); MIC [18]: 250 µg/mL (≈ 627 µM) |
| N#CC1=C(N)C2(C(=O)c3ccccc3C2=O)[C@@H](c2cccs2)[C@@H]2CCCC=C12 (relative stereo) | 12 | 10 | 18 | 10 | 15 | 16 | 14 | 22 | 24 | 10 |  | 250 (≈ 647 µM) | 125 (≈ 323 µM) | 250 (≈ 647 µM) | 250 (≈ 647 µM) | 125 (≈ 323 µM) | 11 |  |  |  | MIC (Proteus vulgaris [15]): 62.5 µg/mL (≈ 162 µM); MIC (Shigella flexneri [16]): 62.5 µg/mL (≈ 162 µM); MIC (Klebsiella pneumoniae [17]): 250 µg/mL (≈ 647 µM); MIC [18]: 250 µg/mL (≈ 647 µM) |
| N#CC1=C(N)[C@]2(C(=O)Nc3ccccc32)[C@@H](c2ccccc2F)[C@@H]2CCCC=C12 (mixture of isomers) | 13 | 17 | 12 | 10 | 14 | 11 | 10 | 8 | 9 | 10 | inactive | 125 | 250 | 250 | 250 | 250 |  |  |  |  | MIC (Proteus vulgaris [15]): 1000 µg/mL; MIC (Shigella flexneri [16]): 1000 µg/mL; MIC (Klebsiella pneumoniae [17]): 500 µg/mL; MIC [18]: 250 µg/mL |
| COc1ccc([C@H]2[C@@H]3CCCC=C3C(C#N)=C(N)C23C(=O)c2ccccc2C3=O)cc1 (relative stereo) | 12 | 11 |  | 11 | 10 |  | 10 |  |  |  |  |  |  |  |  |  | 10 | inactive | inactive | inactive | inhibition (Staphylococcus aureus [3]): inactive; inhibition (Salmonella typhimurium [6]): inactive |
| CC(=O)N1CCN(c2ccc(OCC3COC(Cn4ccnc4)(c4ccc(Cl)cc4Cl)O3)cc2)CC1 (racemic) [KETOCONAZOLE] |  |  |  |  |  |  |  |  |  | 28 |  |  |  |  |  |  | 26 |  |  |  |  |
| N#CC1=C(N)[C@]2(C(=O)Nc3ccccc32)[C@@H](c2ccccn2)[C@@H]2CCCC=C12 | 9 |  |  |  | 8 | 11 |  | 10 |  | 12 |  |  |  |  |  |  | 11 |  | inactive |  | inhibition (Staphylococcus aureus [2]): inactive; inhibition (Staphylococcus aureus [3]): inactive; inhibition (Micrococcus luteus [4]): inactive; inhibition (Klebsiella pneumoniae [7]): inactive |
| Cc1ccc([C@H]2[C@@H]3CCCCC=C3C(C#N)=C(N)[C@]23C(=O)Nc2ccccc23)cc1 | 14 | 13 | 15 | 13 | 12 | 16 | 12 | 12 | 11 | 9 |  | 250 (≈ 632 µM) | 250 (≈ 632 µM) | 250 (≈ 632 µM) | 250 (≈ 632 µM) | 125 (≈ 316 µM) | 8 |  |  |  | MIC (Proteus vulgaris [15]): 250 µg/mL (≈ 632 µM); MIC (Shigella flexneri [16]): 250 µg/mL (≈ 632 µM); MIC (Klebsiella pneumoniae [17]): 250 µg/mL (≈ 632 µM); MIC [18]: 250 µg/mL (≈ 632 µM) |
| Cc1ccc([C@H]2[C@@H]3CCCC=C3C(C#N)=C(N)C23C(=O)CCCC3=O)cc1 (relative stereo) |  |  |  |  |  |  | 10 | 9 |  |  | inactive |  |  |  |  |  |  |  | inactive | inactive | inhibition [1]: inactive; inhibition (Staphylococcus aureus [2]): inactive; inhibition (Staphylococcus aureus [3]): inactive; inhibition (Micrococcus luteus [4]): inactive; inhibition (Klebsiella aerogenes [5]): inactive; inhibition (Salmonella typhimurium [6]): inactive |
| N#CC1=C(N)[C@]2(C(=O)Nc3ccccc32)[C@@H](c2ccoc2)[C@@H]2CCCC=C12 |  |  | 10 | 8 |  |  |  |  |  |  | inactive |  |  |  |  |  |  | inactive | inactive | inactive | inhibition [1]: inactive; inhibition (Staphylococcus aureus [2]): inactive; inhibition (Klebsiella aerogenes [5]): inactive; inhibition (Salmonella typhimurium [6]): inactive; inhibition (Klebsiella pneumoniae [7]): inactive |
| N#CC1=C(N)C2(C(=O)c3ccccc3C2=O)[C@@H](c2ccc(Br)cc2)[C@@H]2CCCC=C12 (relative stereo) |  | 14 | 13 |  |  | 12 | 10 |  |  | 10 | inactive |  |  |  |  |  |  | inactive | inactive |  | inhibition [1]: inactive; inhibition (Micrococcus luteus [4]): inactive; inhibition (Klebsiella aerogenes [5]): inactive |
| COc1ccc([C@H]2[C@@H]3CCC=C3C(C#N)=C(N)C23C(=O)c2ccccc2C3=O)cc1 (relative stereo) |  |  | 10 | 8 |  |  | 11 |  |  |  | inactive |  |  |  |  |  |  | inactive | inactive | inactive | inhibition [1]: inactive; inhibition (Staphylococcus aureus [2]): inactive; inhibition (Klebsiella aerogenes [5]): inactive; inhibition (Salmonella typhimurium [6]): inactive |
| N#CC1=C(N)C2(C(=O)c3ccccc3C2=O)[C@@H](c2ccc(Cl)cc2)[C@@H]2CCCC=C12 (relative stereo) | 8 | 9 | 13 |  | 13 | 10 |  |  | 8 |  | inactive |  |  |  |  |  |  | inactive |  | inactive | inhibition (Micrococcus luteus [4]): inactive; inhibition (Klebsiella pneumoniae [7]): inactive |
| COc1ccc([C@H]2[C@@H]3CCCC=C3C(C#N)=C(N)[C@]23C(=O)Nc2ccccc23)cc1 | 9 | 10 | 11 | 8 | 10 | 8 | 9 |  | 8 | 10 |  |  |  |  |  |  | 13 | inactive |  |  |  |
